Reference: ChEMBL document CHEMBL1649102, “Stereochemical survey of digitoxin monosaccharides: new anticancer analogues with enhanced apoptotic activity and growth inhibitory effect on human non-small cell lung cancer cell” (ACS Med Chem Lett, 2011)

Columns and labels:
[1] = Growth inhibition of human NCI60 cells; type: functional
Method in brief: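 NCI-60 cell lines grown in RPMI 1640 with 5% FBS and 2 mM L-glutamine, plated at 5,000–40,000 cells/well and preincubated 24 h. Time-zero plates were TCA-fixed. Drug was given at five concentrations (10-fold or ½-log dilutions from DMSO stock) for 48 h at 37°C. Cells were TCA-fixed, stained with SRB, and read at 515 nm. GI50 is where [(Ti−Tz)/(C−Tz)]×100 = 50.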

NCI-H460 [2] = experiment: Cytotoxicity against human NCI-H460 cells assessed as cell death at 50 nM after 12 hrs by Hoechst-33342 staining and propidium iodide staining; type: functional, cell-based; details: NCI-H460, 12 h
Method in brief: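 NCI-H460 cells were seeded at 50,000 cells/well for 12 h, then exposed 12 h in serum-free medium (DMSO <0.1%). Cells were stained with Hoechst 33342 (10 µg/ml) and propidium iodide (20 µg/ml) for 30 min at 37°C. Condensed or fragmented nuclei were scored by fluorescence microscopy, and apoptotic index = apoptotic/total nuclei ×100. Duplicate wells, ≥3 runs (N = 6).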

NCI-H460 [3] = experiment: Growth inhibition of human NCI-H460 cells after 48 hrs by MTT assay; type: functional; details: NCI-H460, 48 h
Method in brief: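 NCI-H460 cells in RPMI 1640 with 10% FBS were seeded at 10,000 cells/well for 12 h. Drug was diluted 1000× from DMSO into 1% FBS medium (DMSO <0.1%). Time-course runs used 50 nM; dose–response runs used 48 h exposure. Viability was read by MTT (4 h), with formazan dissolved in DMSO for 45 min and read at 562 nm. Triplicate wells, ≥3 runs (N = 9), two-way ANOVA.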

C[C@@H]1O[C@H](O[C@H]2CC[C@@]3(C)[C@H](CC[C@@H]4[C@@H]3CC[C@]3(C)[C@@H](C5=CC(=O)OC5)CC[C@]43O)C2)C[C@H](O)[C@H]1O
GI50 [1]: 1 nM

C[C@H]1O[C@@H](O[C@H]2[C@@H](O)C[C@H](O[C@H]3[C@@H](O)C[C@H](O[C@H]4CC[C@@]5(C)[C@H](CC[C@@H]6[C@@H]5CC[C@]5(C)[C@@H](C7=CC(=O)OC7)CC[C@]65O)C4)O[C@@H]3C)O[C@@H]2C)C[C@H](O)[C@@H]1O [DIGITOXIN]
IC50 (NCI-H460 [2]): 357 nM | GI50 (NCI-H460 [3]): 10.7 nM

C[C@H]1O[C@H](O[C@H]2CC[C@@]3(C)[C@H](CC[C@@H]4[C@@H]3CC[C@]3(C)[C@@H](C5=CC(=O)OC5)CC[C@]43O)C2)C=C[C@@H]1O
GI50 [1]: 1 nM

C[C@H]1O[C@H](O[C@H]2CC[C@@]3(C)[C@H](CC[C@@H]4[C@@H]3CC[C@]3(C)[C@@H](C5=CC(=O)OC5)CC[C@]43O)C2)CC[C@@H]1O
GI50 [1]: 113 nM

C[C@H]1O[C@@H](O[C@H]2[C@@H](O)C[C@H](O[C@H]3CC[C@@]4(C)[C@H](CC[C@@H]5[C@@H]4CC[C@]4(C)[C@@H](C6=CC(=O)OC6)CC[C@]54O)C3)O[C@@H]2C)C[C@H](O)[C@@H]1O
GI50 [1]: 50 nM
